A selection: hits, their analogues and other compounds. The true share with any hit is near 9.6%.
L major viab – Leishmania major promastigote growth inhibition, primary screen. Leishmania major promastigotes, resazurin fluorescence viability. 9% of 200,000 active. AID 1063, 2008. inhibition, % at 10 µM; in the data active = inhibition above about 50%;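 note: promastigotes grown with compound for 44 hours at 28 °C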
Ba/F3 V617F tox – reduced viability of JAK2V617F-dependent Ba/F3 cells, primary screen, JAK2V617F inhibitor project, cell-based, Ba/F3 EpoR-JAK2V617F, luminescence; ATP luminescence; inhibition, % at 5.6 µM; 1.1% of 220,000 active; AID 1446, 2008;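 active = inhibition above the campaign mean plus 3 SD over all tested compounds, cut at about 24% in these data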;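 note: cytokine-independent growth of Ba/F3 cells driven by EpoR plus mutant JAK2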
BaF3 tox – parental Ba/F3 cell viability inhibition, counter-screen for JAK2V617F inhibitor project, murine pro-B, CellTiter-Glo luminescence; CellTiter-Glo ATP luminescence; inhibition, % at 5.6 µM; 1.1% of 220,000 active;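 active = inhibition above a per-campaign cutoff, the mean inhibition of all tested compounds plus 3 SD, cut at about 27% in these data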
bCat nuc transl – modulators of beta-catenin nuclear translocation, primary screen, imaging, HeLa cells, immunofluorescence, high-content; nuclear translocation activity, % at 5 µM; 0.3% of 190,000 active; AID 1665, 2009;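 active = nuclear translocation activity above 50% at 5 µM, with a well cell count of 50 or more; inconclusive = wells under 50 cells across six images, flagged as toxic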;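 note: per-cell ratio of nuclear to cytoplasmic median beta-catenin stain intensity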
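System: Human HeLa cells, endogenous beta-catenin | Compound dosing: 5 µM primary, 0.02–20 µM confirmation | Timing: 24 h compound exposure at 37°C, 5% CO2 | Measured by: Fluorescence imaging of beta-catenin antibody stain plus DAPI | Read-out basis: % activation of per-cell nuclear versus cytoplasmic median beta-catenin signal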
MT stabilize HCS – microtubule stabilizers in HeLa cells, primary screen, imaging, high-content imaging | HeLa tubulin immunostaining HCS, 24 h; share of cells brighter than vehicle mean+2SD | % tubulin-high responders, % at 10 µM | 0.83% of 200,000 active | AID 2205, 2009;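 active = plate Z-score above 3 for both tubulin-high and condensed-nucleus cell shares, with cell loss under 80%, at 10 µM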;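 note: anti alpha tubulin signal scored within the nucleus-defined area of each cell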
APP transl inh – inhibitors of APP translation via 5'UTR reporter, primary screen, APP 5'UTR luciferase, SH-SY5Y cells. SH-SY5Y APP 5'UTR-luciferase reporter, luminescence. inhibition, % at 2 µM. 0.82% of 190,000 active;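 active = inhibition above a set limit, derived from the sample mean plus 3 SD, cut at about 45% in these data; inconclusive = one replicate passes the limit while the other fails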
Hits are given with their value; . = inactive; ? = inconclusive; / = no result shown.

SMILES | L major viab | Ba/F3 V617F tox | BaF3 tox | bCat nuc transl | MT stabilize HCS | APP transl inh
COc1ccccc1Oc1ccc(S(=O)(=O)N2CCCC2)cc1 | 99 | . | . | / | . | .
Clc1ccc(Cn2c(-c3cccnc3Cl)nc3ccccc32)c(Cl)c1 | 98.6 | . | . | . | . | .
CC(=O)N1C(=O)N(C(C)=O)C2C1N(C)C(=O)N2C(C)=O (stereo not drawn) | . | . | . | . | . | .
COc1ccc(CCNC(=O)/C(C#N)=C/c2cccc(OCc3ccccc3)c2)cc1OC | 100 | . | . | . | . | .
Cc1ccc(C(=O)N2CCN(c3ncccn3)CC2)cc1S(=O)(=O)N1CCCCC1 | 59 | . | . | . | . | .
COc1cccc(NC(=O)Cn2c(=O)c3c(ncn3Cc3ccccc3)n(Cc3ccccc3)c2=O)c1 | 69 | . | . | . | . | .
CCCc1ccc(OCC(O)CN2CCN(c3ccccc3)CC2)cc1 (stereo not drawn) | 93.9 | . | . | . | . | .
CC1C/C(=C/c2cccn2C)C(=O)/C(=C/c2cccn2C)C1 (stereo not drawn) | 86 | . | . | / | . | .
CN1c2ccccc2C(C)(C)C12CC(c1ccc(S(=O)(=O)N3CCCCC3)cc1)=NO2 (stereo not drawn) | . | . | . | . | . | .
CCC(=O)Nc1nc2ccccc2n1Cc1ccccc1 | . | . | . | . | . | .
O=c1[nH]n(-c2cccc3cccnc23)c(=O)c2ccccc12 | . | . | . | . | . | .
O=C(Nc1nc2ccccc2n1CCOc1ccc(Cl)cc1)c1ccco1 | 89.8 | . | . | . | . | .
Cc1ccc2c(C)nc(SC(C(=O)c3ccccc3)c3ccccc3)nc2c1 (stereo not drawn) | . | . | . | . | . | .
CCc1ccc2[nH]c(=O)c(C(c3nnnn3Cc3ccccc3)N3CCOCC3)cc2c1 (stereo not drawn) | 96 | . | . | . | . | .
COc1ccc(/C(C)=N/NC(=O)c2ccc(NS(=O)(=O)c3cccs3)cc2)cc1 | / | . | . | . | / | /
CCN1C(=O)C(O)(CC(=O)/C=C/C=C/c2ccccc2)c2ccccc21 (stereo not drawn) | 75 | . | . | . | . | .
CC1S/C(=C(\C#N)C(N)=O)N(c2ccc(F)cc2)C1=O (stereo not drawn) | . | . | . | . | . | /
Cc1ccc2nc(NC(=O)c3ccc(S(=O)(=O)N4CCCc5ccccc54)cc3)sc2c1 | 98 | . | . | / | . | .
COC(=O)CC(CP(=O)(O)CN(C)C=O)C(=O)OC (stereo not drawn) | / | . | . | . | / | /
Cc1ccc(C(CCNC(C)c2cccs2)c2ccco2)cc1 (stereo not drawn) | / | . | . | . | / | /
Cc1c(C(=O)NCc2ccccc2)c(-c2ccccc2)nn1-c1ccccc1 | 85.6 | . | . | . | . | .
O=C(Nc1ccc2nc(-c3ccccn3)[nH]c2c1)C1CCCCC1 | 100 | . | . | . | . | .
COc1cccc(CNn2cnnc2)c1O | . | . | . | . | . | .
O=C(CSc1ccccc1)N(c1ccc(Br)cc1)c1nccs1 | 67.2 | . | . | . | . | .
COc1ccc(C=O)cc1COc1ccccc1F | 61.0 | . | . | . | . | .
SMILES | L major viab | Ba/F3 V617F tox | BaF3 tox | bCat nuc transl | MT stabilize HCS | APP transl inh
CCOC(=O)C1(CCOC)CCN(C(=O)c2ccccc2-c2cccc(C)c2)CC1 | . | . | 81.5 | . | . | .
O=C(C1=NN[C@@H]2C(=O)N(Cc3ccccc3)C(=O)[C@H]12)c1ccc(F)cc1 | / | . | . | . | / | /
CCN(CC)c1ccc2c(C)c(CO)c(=O)oc2c1 | . | . | . | . | . | .
CCOC(=O)C(C)(C)N(Cc1ccccc1C)S(=O)(=O)c1ccc(Cl)c([N+](=O)[O-])c1 | 100 | . | . | . | . | .
Cc1nc(NCCCN2CCOCC2)c2oc3ccccc3c2n1 | 97.4 | . | . | / | . | .
c1ccc2c(N3CCCC3)nc(-c3ccncc3)nc2c1 | . | . | . | / | . | .
CC(C)SCCCCOc1ccc2ccccc2c1 | 72 | . | . | . | . | .
